Activity calls are given as the source filed them. The rule behind the calls is not given here.
Key:
Pythium [1] = assay: Antifungal activity against Pythium sp. assessed as growth inhibition at 100 ppm by agar dilution method relative to control; format: functional; conditions: read-out: GI
In short: (§1)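 Pythium sp. and Corticium rolfsii were each grown on potato dextrose agar (1.5% agar) for 5 days at 27°C before testing. Growth inhibition was measured by agar dilution, following a previously reported method.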

Pythium [2] = assay: Antifungal activity against Pythium sp. assessed as growth inhibition at 1000 ppm by agar dilution method relative to control; format: functional; conditions: read-out: GI; in short: as §1
Coptotermes formosanus [3] = assay: Insecticidal activity against Coptotermes formosanus assessed as increase in mortality at 1 mg/filter paper measured for 14 days relative to control; format: functional
In short: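 The termite assay was run in three replicates, which were combined into a mean. Mortality is given as a percentage relative to the untreated control termite group.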

Athelia rolfsii [4] = assay: Antifungal activity against Athelia rolfsii assessed as growth inhibition at 1000 ppm by agar dilution method relative to control; format: functional; conditions: Agroathelia rolfsii; read-out: GI; in short: as §1
Athelia rolfsii [5] = assay: Antifungal activity against Athelia rolfsii assessed as growth inhibition at 100 ppm by agar dilution method relative to control; format: functional; conditions: Agroathelia rolfsii; read-out: GI; in short: as §1
Coptotermes formosanus [6] = assay: Insecticidal activity against Coptotermes formosanus assessed as increase in mortality at 0.1 to 1 mg/filter paper measured for 14 days; format: functional, organism-based
In short: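 Termite mortality was counted in three replicates and the replicates were combined into a mean. Mortality is given as a percentage relative to an untreated control group of termites.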

| Structure (SMILES) | inhibition of growth at 100 ppm (Pythium [1]) | inhibition of growth at 1000 ppm (Pythium [2]) | mortality (Coptotermes formosanus [3]) | inhibition of growth at 1000 ppm (Athelia rolfsii [4]) | inhibition of growth at 100 ppm (Athelia rolfsii [5]) | Activity (Coptotermes formosanus [6]) |
| --- | --- | --- | --- | --- | --- | --- |
| CCOP(=S)(OCC)Oc1cc(CCc2ccccc2)oc(=O)c1 | 18% | 44% | 50% | 66% | 57% | – |
| COP(=S)(OC)Oc1cc(CCc2ccccc2)oc(=O)c1 | 50% | 88% | 93% | 98% | 91% | – |
| COc1cc(CCc2ccccc2)oc(=O)c1 [DIHYDRO-5,6-DEHYDROKAWAIN] | 72% | 94% | – | 96% | 64% | inactive |
| O=c1cc(O)cc(CCc2ccccc2)o1 | 22% | 100% | – | 100% | 44% | inactive |
| COc1cc(/C=C/c2ccccc2)oc(=O)c1 [DESMETHOXYYANGONIN] | 42% | 86% | – | 54% | 0% | – |

Reference: ChEMBL document CHEMBL3044969, “Syntheses and biological activities of dihydro-5,6-dehydrokawain derivatives” (1996)
